Converted amounts (≈) assume the structure as drawn.
Assays:
[1] = Genotoxicity in human HepG2/C3A cells assessed as DNA fragmentation at 10 uM after 24 hrs by alkaline comet assay (reference value: 6.65%); assay type: toxicity, cell-based
Procedure, shortened: (§1)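 Alkaline comet assay. C3A cells, 40,000/well, recovered overnight, then exposed 24 h at 37 °C, 5% CO2 to 0.1–10 µM final, diluted in DMEM + 10% FCS from 1 mM DMSO stock. Cells embedded in low-melting agarose, lysed 1 h, denatured 40 min at pH > 13, electrophoresed 20 min at 300 mA, about 17 °C. Gel red stain, % tail DNA scored by fluorescence microscopy. EMS 0.5 and 0.75 mM as positive control. Mann–Whitney U test.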

[2] = Genotoxicity in human HepG2/C3A cells assessed as DNA fragmentation at 3 uM after 24 hrs by alkaline comet assay (reference value: 6.65%); assay type: toxicity, cell-based; procedure, shortened: as §1
[3] = Genotoxicity in human HepG2/C3A cells assessed as DNA fragmentation at 1 uM after 24 hrs by alkaline comet assay (reference value: 6.65%); assay type: toxicity, cell-based; procedure, shortened: as §1
[4] = Genotoxicity in human HepG2/C3A cells assessed as DNA fragmentation at 0.1 uM after 24 hrs by alkaline comet assay (reference value: 6.65%); assay type: toxicity, cell-based; procedure, shortened: as §1
[5] = Genotoxicity in human HepG2/C3A cells assessed as DNA fragmentation at 0.3 uM after 24 hrs by alkaline comet assay (reference value: 6.65%); assay type: toxicity, cell-based; procedure, shortened: as §1
Salmonella typhimurium [6] = assay: Genotoxicity in recombinant Salmonella typhimurium TA104 expressing Vibrio fisheri luxabcd genes under transcriptional control of recN2-4 promoter assessed as concentration required to cause DNA damage measured every 5 mins for 4 hrs by vitotox assay in presence of S9 fraction; assay type: toxicity, organism-based; conditions: salmonella enterica subsp. enterica serovar typhimurium, s9, 4 h
Procedure, shortened: (§2)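 VITOTOX genox strain TA104 recN2-4 (recN promoter driving lux). Grown 16 h at 36 °C in poor LB, diluted 125-fold and shaken 1 h, then diluted 10-fold; rat aroclor S9 added for +S9 runs. Incubated at 30 °C with light read every 5 min for 4 h. Signal/noise = exposed over unexposed light. Highest concentration tested 10 µM.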

[7] = Toxicity in recombinant Salmonella typhimurium TA104 expressing luxabcd genes under transcriptional control of constitutive pr1 promoter assessed as concentration required to reduce cell viability measured every 5 mins for 4 hrs by vitotox assay in presence of S9 fraction; assay type: organism-based; conditions: salmonella enterica subsp. enterica serovar typhimurium; read-out: Activity
Procedure, shortened: (§3)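 Cytox strain TA104 pr1 (constitutive promoter driving lux), run alongside the genox strain. Grown in poor LB at 36 °C for 16 h, diluted 125-fold and shaken 1 h, then diluted 10-fold, with or without aroclor-rat S9. Luminescence read at 30 °C every 5 min over 4 h; a drop in light signal indicates reduced viability. Top concentration 10 µM.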

Salmonella typhimurium [8] = assay: Toxicity in recombinant Salmonella typhimurium TA104 expressing luxabcd genes under transcriptional control of constitutive pr1 promoter assessed as concentration required to reduce cell viability measured every 5 mins for 4 hrs by vitotox assay in absence of S9 fraction; assay type: organism-based; conditions: salmonella enterica subsp. enterica serovar typhimurium; procedure, shortened: as §3
Salmonella typhimurium [9] = assay: Genotoxicity in recombinant Salmonella typhimurium TA104 expressing Vibrio fisheri luxabcd genes under transcriptional control of recN2-4 promoter assessed as concentration required to cause DNA damage measured every 5 mins for 4 hrs by vitotox assay in absence of S9 fraction; assay type: toxicity, organism-based; conditions: salmonella enterica subsp. enterica serovar typhimurium; procedure, shortened: as §2
[10] = Cytotoxicity against human HepG2/C3A cells assessed as cell viability at 180 uM after 24 hrs by neutral red uptake assay relative to control; assay type: cell-based; conditions: read-out: Activity
Procedure, shortened: (§4)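 C3A cells grown in DMEM + 10% FCS, 40 000 cells/well, recovered overnight at 37 °C, 5% CO2. Exposed 24 h to serial dilutions in DMEM + 10% FCS from 18 mM DMSO stocks, DMSO limited to 1%. Neutral red added for 3 h, cells washed, dye extracted with ethanol/acetic acid (50%/1%), OD read at 540 nm with 620 nm reference. Viability expressed as % of untreated cells.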

[11] = Cytotoxicity against human HepG2/C3A cells assessed as cell viability at 120 uM after 24 hrs by neutral red uptake assay relative to control; assay type: cell-based; conditions: read-out: Activity; procedure, shortened: as §4
[12] = Cytotoxicity against human HepG2/C3A cells assessed as cell viability at 60 uM after 24 hrs by neutral red uptake assay relative to control; assay type: cell-based; conditions: read-out: Activity; procedure, shortened: as §4
[13] = system: Mycobacterium tuberculosis; assay: Antimycobacterial activity against Mycobacterium tuberculosis H37Rv infected in mouse J774.A1 cells at 1 MOI assessed as intracellular bacterial growth inhibition at 0.1 uM after 1 hr by luciferase reporter gene assay relative to control; assay type: functional; conditions: J774.A1, 1 h, read-out: GI
[14] = system: Mycobacterium tuberculosis; assay: Antimycobacterial activity against Mycobacterium tuberculosis H37Rv infected in mouse J774.A1 cells at 1 MOI assessed as intracellular bacterial growth inhibition at 1 uM after 1 hr by luciferase reporter gene assay relative to control; assay type: functional; conditions: J774.A1, 1 h, read-out: GI
[15] = system: Mycobacterium tuberculosis; assay: Antimycobacterial activity against Mycobacterium tuberculosis H37Rv infected in mouse J774.A1 cells at 1 MOI assessed as intracellular bacterial growth inhibition at 10 uM after 1 hr by luciferase reporter gene assay relative to control; assay type: functional; conditions: J774.A1, 1 h, read-out: GI
[16] = Selectivity index, ratio of NI50 for human HepG2/C3A cells to MIC50 for Mycobacterium tuberculosis H37Rv ATCC 27294; assay type: functional
[17] = Potency index, ratio of MIC50 for Mycobacterium avium subsp. paratuberculosis ATCC 19698 to MIC50 for Mycobacterium bovis AN5; assay type: functional
[18] = Potency index, ratio of MIC50 for Mycobacterium avium subsp. avium ATCC 15769 to MIC50 for Mycobacterium bovis AN5; assay type: functional
Mycobacterium ulcerans = assay: Antimycobacterial activity against Mycobacterium ulcerans 1615 assessed as growth inhibition after 6 days by luciferase reporter gene assay; assay type: functional; conditions: Mycobacterium ulcerans, 1615, 144 h
Procedure, shortened: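 M. ulcerans 1615 carrying pSMT1 luciferase reporter plasmid, stock grown as surface pellicle on Sauton medium, cultured at 32 °C. Serial compound dilutions in 7H9 + 10% FCS from 10 mM DMSO stocks, tested in triplicate. Filtered bacteria added at 50 000 RLU/mL. After 6 days, wells collected and washed with PBS, 1% n-decanal in ethanol added, light read over 10 s. MIC50 = concentration giving 50% inhibition versus untreated.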

[19] = system: Mycobacterium avium subsp. paratuberculosis; assay: Antimycobacterial activity against Mycobacterium avium subsp. paratuberculosis ATCC 19698 assessed as growth inhibition after 6 days by luciferase reporter gene assay; assay type: functional; conditions: ATCC 19698, 144 h
Procedure, shortened: (§5)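 Mycobacteria carrying the pSMT1 luciferase reporter plasmid. Compounds came from 10 mM DMSO stocks and were serially diluted in 7H9 + 10% FCS. Thawed bacteria were filtered, recovered 1 h at 37 °C, then added at 50 000 RLU/mL. After 6 days of culture, light was read for 10 s after adding 1% n-decanal. Triplicates were run, and MIC50 was the concentration giving 50% growth inhibition.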

[20] = Antimycobacterial activity against Mycobacterium avium subsp. avium ATCC 15769 assessed as growth inhibition after 6 days by luciferase reporter gene assay; assay type: functional; conditions: ATCC 15769, 144 h; procedure, shortened: as §5
[21] = system: Mycobacterium tuberculosis; assay: Antimycobacterial activity against Mycobacterium tuberculosis H37Rv ATCC 27294 assessed as growth inhibition after 6 days by luciferase reporter gene assay; assay type: functional; conditions: H37Rv ATCC 27294, 144 h; procedure, shortened: as §5
[22] = system: Mycobacterium tuberculosis; assay: Antimycobacterial activity against Mycobacterium tuberculosis H37Rv ATCC 27294 assessed as growth inhibition at 0.1 uM after 6 days by luciferase reporter gene assay relative to control; assay type: functional; conditions: H37Rv ATCC 27294, 144 h, read-out: GI
Procedure, shortened: (§6)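 Luminescent M. tb H37Rv (hsp60-driven luciferase) in 7H9 + 10% FCS was seeded at 50 000 RLU/mL. Compounds were tested at 10, 1 and 0.1 µM from 10 mM DMSO stocks. After 6 days, luminescence was read with 1% n-decanal. Growth inhibition (%) was expressed against untreated culture, with triplicates.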

[23] = system: Mycobacterium tuberculosis; assay: Antimycobacterial activity against Mycobacterium tuberculosis H37Rv ATCC 27294 assessed as growth inhibition at 1 uM after 6 days by luciferase reporter gene assay relative to control; assay type: functional; conditions: H37Rv ATCC 27294, 144 h, read-out: GI; procedure, shortened: as §6
[24] = system: Mycobacterium tuberculosis; assay: Antimycobacterial activity against Mycobacterium tuberculosis H37Rv ATCC 27294 assessed as growth inhibition at 10 uM after 6 days by luciferase reporter gene assay relative to control; assay type: functional; conditions: H37Rv ATCC 27294, 144 h, read-out: GI; procedure, shortened: as §6

## O=Cc1ccc(OCCCCCCCCCCCCOc2ccc(C=O)cc2)cc1
[1]
  Activity: 6.97%
[2]
  Activity: 7.44%
[3]
  Activity: 7.62%
[4]
  Activity: 5.72%
[5]
  Activity: 7.64%
Salmonella typhimurium [6]
  Activity: > 10 µM
[7]
  MCC at 4 h: > 10 µM
Salmonella typhimurium [8]
  Activity: > 10 µM
Salmonella typhimurium [9]
  Activity: > 10 µM
[10]
  viability at 24 h, 180 µM: 68.1%
[11]
  viability at 24 h, 120 µM: 89.9%
[12]
  viability at 24 h, 60 µM: 101%
[13]
  intracellular bacterial growth inhibition at 0.1 µM: 13.5%
[14]
  percent inhibition of intracellular bacterial growth at 1 µM: 53.1%
[15]
  intracellular bacterial growth inhibition at 10 µM: 74%
[16]
  Selectivity Index: >346.2
[17]
  Ratio: 5
[18]
  Ratio: 5
Mycobacterium ulcerans
  MIC50: 8.21 µM (≈ 3.37 µg/mL)
[19]
  MIC50: 4.75 µM (≈ 1.95 µg/mL)
[20]
  MIC50: 5.01 µM (≈ 2.06 µg/mL)
[21]
  MIC50: 0.52 µM (≈ 0.213 µg/mL)
[22]
  inhibition of growth at 0.1 µM: 26%
[23]
  inhibition of growth at 1 µM: 81%
[24]
  inhibition of growth at 10 µM: 100%
